Test results published in ChEMBL document CHEMBL1137287, “Peptidyl-urea based inhibitors of soluble epoxide hydrolases” (Bioorg Med Chem Lett, 2006).

Columns and labels:
[1] = target: T1, Bifunctional epoxide hydrolase 2 (Mus musculus, UniProt P34914); assay: Inhibition of mouse recombinant soluble Epoxide hydrolase
T1 sequence (P34914 whole entry): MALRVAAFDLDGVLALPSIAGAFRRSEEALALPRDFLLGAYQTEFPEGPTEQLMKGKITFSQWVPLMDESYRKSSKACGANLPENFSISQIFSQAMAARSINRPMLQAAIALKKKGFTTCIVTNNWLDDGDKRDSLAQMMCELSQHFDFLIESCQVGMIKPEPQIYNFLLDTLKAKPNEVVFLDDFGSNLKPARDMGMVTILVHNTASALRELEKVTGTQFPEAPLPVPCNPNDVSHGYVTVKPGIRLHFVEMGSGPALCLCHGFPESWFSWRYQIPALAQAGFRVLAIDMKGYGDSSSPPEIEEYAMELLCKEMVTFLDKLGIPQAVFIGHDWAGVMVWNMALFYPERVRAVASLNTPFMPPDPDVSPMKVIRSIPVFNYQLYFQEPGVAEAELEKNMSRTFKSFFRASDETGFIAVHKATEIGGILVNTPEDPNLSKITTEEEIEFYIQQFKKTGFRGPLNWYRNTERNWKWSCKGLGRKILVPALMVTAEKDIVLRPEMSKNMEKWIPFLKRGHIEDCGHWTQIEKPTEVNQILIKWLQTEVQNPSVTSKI

[2] = Solubility in sodium phosphate buffer at pH 7.4; assay type: physicochemical
Summary of the method: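 Solubility measured in sodium phosphate buffer, 100 mM, pH 7.4, following a previously described procedure.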

[3] = target: T2, Bifunctional epoxide hydrolase 2 (Homo sapiens, UniProt P34913); assay: Inhibition of human recombinant soluble Epoxide hydrolase
T2 sequence (P34913 whole entry): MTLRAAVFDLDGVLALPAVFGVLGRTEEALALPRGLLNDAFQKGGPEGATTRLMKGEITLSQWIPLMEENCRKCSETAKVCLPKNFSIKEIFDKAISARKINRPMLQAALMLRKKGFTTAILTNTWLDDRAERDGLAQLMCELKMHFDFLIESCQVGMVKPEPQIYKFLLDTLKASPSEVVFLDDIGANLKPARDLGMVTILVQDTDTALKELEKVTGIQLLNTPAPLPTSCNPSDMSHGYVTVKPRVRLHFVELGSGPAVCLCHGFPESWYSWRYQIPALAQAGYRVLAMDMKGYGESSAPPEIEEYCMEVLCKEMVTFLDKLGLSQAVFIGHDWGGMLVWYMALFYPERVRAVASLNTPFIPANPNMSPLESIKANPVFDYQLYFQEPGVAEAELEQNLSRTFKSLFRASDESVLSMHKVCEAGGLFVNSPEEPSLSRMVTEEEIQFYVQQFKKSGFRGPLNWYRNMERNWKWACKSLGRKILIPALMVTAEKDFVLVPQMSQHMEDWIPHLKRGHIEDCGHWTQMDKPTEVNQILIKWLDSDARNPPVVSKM

[4] = AUC in dog at 0.3 mg/kg, po; assay type: ADME, organism-based, Canis lupus familiaris; set-up: dose 0.3 mg/kg, route oral; conditions: plasma
Summary of the method: (§1)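 Dogs given oral dose of 0.3 mg/kg per inhibitor, three different inhibitors per dog per experiment, formulated at 6 mg/mL in triglycerides (tristearate, 6 mL). AUC estimated from plasma concentration (nM) versus time (min) plot.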

[5] = Plasma concentration in dog at 0.3 mg/kg, po after 30 min; assay type: ADME, organism-based, Canis lupus familiaris; set-up: dose 0.3 mg/kg, route oral; summary of the method: as §1
[6] = Plasma concentration in dog at 0.3 mg/kg, po after 15 min; assay type: ADME, organism-based, Canis lupus familiaris; set-up: dose 0.3 mg/kg, route oral; summary of the method: as §1
[7] = Plasma concentration in dog at 0.3 mg/kg, po after 60 min; assay type: ADME, organism-based, Canis lupus familiaris; set-up: dose 0.3 mg/kg, route oral; summary of the method: as §1

| SMILES | IC50 [1] | solubility [2] | IC50 [3] | also measured |
| --- | --- | --- | --- | --- |
| O=C(CCCNC(=O)NC12CC3CC(CC(C3)C1)C2)N[C@@H](Cc1cnc[nH]1)C(=O)O | 0.05 µM | > 500 µM | – | – |
| O=C(CCCCCNC(=O)NC12CC3CC(CC(C3)C1)C2)N[C@@H](Cc1cnc[nH]1)C(=O)O | – | > 500 µM | > 100 µM | – |
| CCC(C)[C@H](NC(=O)CCCCCNC(=O)NC12CC3CC(CC(C3)C1)C2)C(=O)O (stereo partly specified) | – | > 500 µM | > 100 µM | – |
| CC(C)[C@H](NC(=O)CCCNC(=O)NC12CC3CC(CC(C3)C1)C2)C(=O)O | 30 µM | > 500 µM | – | – |
| O=C(O)CC[C@H](NC(=O)CCCNC(=O)NC12CC3CC(CC(C3)C1)C2)C(=O)O | > 100 µM | > 500 µM | – | – |
| O=C(O)CNC(=O)CCCNC(=O)NC12CC3CC(CC(C3)C1)C2 | > 100 µM | > 500 µM | – | – |
| CC(C)[C@H](NC(=O)CCCCCNC(=O)NC1CCCCC1)C(=O)O | 0.56 µM | > 500 µM | 41 µM | – |
| C[C@H](NC(=O)CCCCCNC(=O)NC12CC3CC(CC(C3)C1)C2)C(=O)O | – | > 500 µM | > 100 µM | – |
| N=C(N)NCCC[C@H](NC(=O)CCCNC(=O)NC12CC3CC(CC(C3)C1)C2)C(=O)O | 16 µM | > 500 µM | – | – |
| NC(N)=NCCC[C@H](NC(=O)CNC(=O)NC1CCCCC1)C(=O)O | > 100 µM | > 500 µM | > 100 µM | – |
| O=C(O)CC[C@H](NC(=O)CNC(=O)NC1CCCCC1)C(=O)O | > 100 µM | > 500 µM | > 100 µM | – |
| CC(C)[C@H](NC(=O)CCCNC(=O)NC1CCCCC1)C(=O)O | 1.4 µM | > 500 µM | 17 µM | – |
| N=C(N)NCCC[C@H](NC(=O)CCCCCNC(=O)NC12CC3CC(CC(C3)C1)C2)C(=O)O | – | > 500 µM | > 100 µM | – |
| CC(C)C[C@H](NC(=O)CCCCCNC(=O)NC12CC3CC(CC(C3)C1)C2)C(=O)O | – | > 500 µM | > 100 µM | – |
| N=C(N)NCCC[C@H](NC(=O)CCCNC(=O)NC1CCCCC1)C(=O)O | 1 µM | > 500 µM | 25 µM | – |
| O=C(CCCCCNC(=O)NC1CCCCC1)N[C@@H](Cc1cnc[nH]1)C(=O)O | 0.06 µM | > 500 µM | > 100 µM | – |
| O=C(CNC(=O)NC1CCCCC1)N[C@@H](Cc1ccccc1)C(=O)O | 18 µM | > 500 µM | > 100 µM | – |
| CC(C)[C@H](NC(=O)CNC(=O)NC1CCCCC1)C(=O)O | > 100 µM | > 500 µM | > 100 µM | – |
| O=C(O)CCCNC(=O)NC1CCCCC1 | 1.9 µM | – | 36 µM | – |
| NC(N)=NCCC[C@H](NC(=O)CCCCCNC(=O)NC1CCCCC1)C(=O)O | 0.23 µM | > 500 µM | > 100 µM | – |
| COC(=O)CCCCCNC(=O)NC1CCCCC1 | 0.11 µM | – | 3.2 µM | – |
| O=C(O)CC[C@H](NC(=O)CCCCCNC(=O)NC12CC3CC(CC(C3)C1)C2)C(=O)O | – | > 500 µM | > 100 µM | – |
| O=C(O)CNC(=O)CCCCCNC(=O)NC12CC3CC(CC(C3)C1)C2 | – | > 500 µM | > 100 µM | – |
| O=C(NCCCC(=O)N1CCC[C@H]1C(=O)O)NC12CC3CC(CC(C3)C1)C2 | 82 µM | > 500 µM | – | – |

| SMILES | IC50 [1] | solubility [2] | IC50 [3] | also measured |
| --- | --- | --- | --- | --- |
| O=C(CCCNC(=O)NC1CCCCC1)N[C@@H](Cc1ccccc1)C(=O)O | 1.6 µM | > 500 µM | 21 µM | – |
| O=C(CCCNC(=O)NC12CC3CC(CC(C3)C1)C2)N[C@@H](Cc1ccc(O)cc1)C(=O)O | 18 µM | > 500 µM | – | – |
| O=C(CCCCCNC(=O)NC12CC3CC(CC(C3)C1)C2)N[C@@H](Cc1ccccc1)C(=O)N[C@@H](Cc1c[nH]c2ccccc12)C(=O)O | – | > 500 µM | – | Ki [3]: 0.015 µM; AUC [4]: < 1.67 nM·h; concentration at 0.5 h [5]: 0.82 nM; concentration at 0.25 h [6]: 0.62 nM; concentration at 1 h [7]: 0.33 nM |
| O=C(CCCNC(=O)NC12CC3CC(CC(C3)C1)C2)N[C@@H](Cc1c[nH]c2ccccc12)C(=O)O | 8.4 µM | > 500 µM | – | – |
| CC(C)C[C@H](NC(=O)CCCNC(=O)NC12CC3CC(CC(C3)C1)C2)C(=O)O | 15 µM | > 500 µM | – | – |
| O=C(O)C[C@H](NC(=O)CCCCCNC(=O)NC12CC3CC(CC(C3)C1)C2)C(=O)O | – | > 500 µM | > 100 µM | – |
| O=C(O)CC[C@H](NC(=O)CCCNC(=O)NC1CCCCC1)C(=O)O | 1.7 µM | > 500 µM | 24 µM | – |
| O=C(CCCCCNC(=O)NC12CC3CC(CC(C3)C1)C2)N[C@@H](Cc1ccccc1)C(=O)O | – | > 500 µM | 2.7 µM | – |
| O=C(CCCNC(=O)NC12CC3CC(CC(C3)C1)C2)N[C@@H](CO)C(=O)O | 47 µM | – | – | – |
| O=C(CCCNC(=O)NC1CCCCC1)N[C@@H](Cc1cnc[nH]1)C(=O)O | 0.05 µM | > 500 µM | 30 µM | – |
| CCC(C)[C@H](NC(=O)CCCNC(=O)NC12CC3CC(CC(C3)C1)C2)C(=O)O (stereo partly specified) | 1.3 µM | > 500 µM | – | – |
| O=C(O)C[C@H](NC(=O)CCCNC(=O)NC12CC3CC(CC(C3)C1)C2)C(=O)O | > 100 µM | > 500 µM | – | – |
| O=C(O)CC[C@H](NC(=O)CCCCCNC(=O)NC1CCCCC1)C(=O)O | 51 µM | > 500 µM | > 100 µM | – |
| O=C(O)CCCNC(=O)NC12CC3CC(CC(C3)C1)C2 | > 100 µM | > 500 µM | – | – |
| CSCC[C@H](NC(=O)CCCCCNC(=O)NC12CC3CC(CC(C3)C1)C2)C(=O)O | – | > 500 µM | > 100 µM | – |
| CSCC[C@H](NC(=O)CCCNC(=O)NC12CC3CC(CC(C3)C1)C2)C(=O)O | 4.8 µM | > 500 µM | – | – |
| C[C@H](NC(=O)CCCNC(=O)NC12CC3CC(CC(C3)C1)C2)C(=O)O | > 100 µM | > 500 µM | – | – |
| O=C(CNC(=O)NC1CCCCC1)N[C@@H](Cc1cnc[nH]1)C(=O)O | 36 µM | > 500 µM | > 100 µM | – |
| O=C(O)CCCCCNC(=O)NC1CCCCC1 | 24 µM | – | > 100 µM | – |
| O=C(CCCNC(=O)NC12CC3CC(CC(C3)C1)C2)N[C@@H](Cc1ccccc1)C(=O)O | 0.8 µM | > 500 µM | – | – |
| O=C(O)CNC(=O)NC1CCCCC1 | > 100 µM | – | > 100 µM | – |
| O=C(CCCCCNC(=O)NC1CCCCC1)N[C@@H](Cc1ccccc1)C(=O)O (stereo in doubt; form 1) | 0.15 µM | – | 2.7 µM | – |
| O=C(CCCCCNC(=O)NC1CCCCC1)N[C@@H](Cc1ccccc1)C(=O)O (stereo in doubt; form 2) | – | > 500 µM | 1 µM | – |
